# Experimental data reported in paper PMC2854254 (Cell communication & adhesion, 2009).
# Read-outs that look alike come from different tables or passages of the source.
# How the values were obtained:
# [1] = target: untagged mPanx1 (Mus musculus, UniProt Q9JIP4); assay type: cell-based
# How it was run: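 Neuro2A cells transfected with untagged mPanx1 construct. Whole-cell recording at room temperature on cells held at −60 mV, with pH 7.4 external and CsCl/EGTA/ATP pipette solutions. Channels activated by 10-s voltage ramps from −60 to +100 mV. Test compound superfused during ramps, then washed out to test reversibility.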
# [2] = target: T1, mPanx1-GFP (Mus musculus, UniProt Q9JIP4); experiment: Whole cell patch clamp of depolarization-induced; assay type: cell-based
# How it was run: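 Neuro2A cells in DMEM with 10% FCS, lipofectamine-transfected with mPanx1-GFP, recorded 24–36 h after replating. Whole-cell clamp at room temperature, held at −60 mV. Pipette CsCl/EGTA with 1 mM ATP. Currents evoked by 10-s ramps from −60 to +100 mV at 20-s intervals; kinetics from +100 mV current over 8.5 min. Test compound superfused at 1 nM–1 mM, washed out after a stable plateau. Dose-response curves; timing by ANOVA with Dunnett's test.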
# [3] = target: T1, mPanx1-GFP; experiment: Inside-out single channel patch clamp on Rin-m cells transfected with Panx1-GFP; assay type: cell-based; settings: for Effect on open time of Panx1-GFP channel: inside-out patch
# How it was run: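 Rin-m cells grown in RPMI with 5% fetal calf serum, under passage 20. Transfected overnight with 2 μg mPanx1-GFP via lipofectamine, then replated 24–36 h. Inside-out single-channel recordings at room temperature on brightly fluorescent cells. Bath pH 7.4 NaCl/Hepes; pipette CsCl/EGTA with 1 mM ATP. Test compound perfused 20 s, then washed out. Mean channel open time compared before, during and after.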
# [4] = tested on: adenosine receptors; settings: ref Weiss et al., 2003; cited from earlier work
# [5] = tested on: C×46 hemichannels and Panx1 channels; settings: oocytes; ref Bruzzone et al, 2006; cited from earlier work
# [6] = tested on: murine erythrocytes; settings: ref Skals et al, 2009; cited from earlier work
# [7] = tested on: human erythrocytes; settings: ref Skas et al, 2009; cited from earlier work
# [8] = tested on: astrocytes; settings: nanomolar concentrations, ref Suadicani et al, 2006; cited from earlier work
# [9] = tested on: Panx1; settings: nanomolar concentrations, astrocytes; ref Iglesias et al, 2008, 2009; cited from earlier work
# [10] = 100 nM, listed as mefloquine from Bioblocks
# [11] = 100 nM, listed as mefloquine from Sigma
# T1 sequence (Q9JIP4 whole entry, the tested form may be a part): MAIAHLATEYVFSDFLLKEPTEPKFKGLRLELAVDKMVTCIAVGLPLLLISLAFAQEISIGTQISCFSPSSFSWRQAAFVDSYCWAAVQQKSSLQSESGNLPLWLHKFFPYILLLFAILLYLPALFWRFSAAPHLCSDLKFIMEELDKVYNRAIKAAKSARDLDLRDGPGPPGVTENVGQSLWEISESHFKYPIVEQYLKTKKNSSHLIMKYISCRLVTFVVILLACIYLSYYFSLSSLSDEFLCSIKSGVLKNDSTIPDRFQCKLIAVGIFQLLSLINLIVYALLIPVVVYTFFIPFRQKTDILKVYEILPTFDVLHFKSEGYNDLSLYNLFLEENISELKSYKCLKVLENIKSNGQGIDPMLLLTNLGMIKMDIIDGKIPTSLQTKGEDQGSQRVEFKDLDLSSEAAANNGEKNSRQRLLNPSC
# untagged mPanx1, sequence (Q9JIP4 whole entry, the tested form may be a part): as above
smiles,measurement,setting,value
OC(c1cc(C(F)(F)F)nc2c(C(F)(F)F)cccc12)C1CCCCN1 (racemic) [(±)-erythro-(R*/S*)-mefloquine],Effect on untagged Panx1 currents,[1]; 10 nM,similarly reduced
same,Effect on untagged Panx1 currents,[1]; [10],similarly reduced
same,Effect on untagged Panx1 currents,[1]; [11],not affected
same,Effect on untagged Panx1 currents,[1]; 1μM,not affected
same,Time required for 50% blockade of Panx1 currents,[2],1.5 min
same,Effect on Panx1-GFP currents evoked by depolarizing voltage ramps,[2]; 10 nM,similarly reduced
same,Effect on Panx1-GFP currents evoked by depolarizing voltage ramps,[2]; 100 nM,substantially reduced
same,Time at which current amplitudes were significantly reduced compared to control,"[2]; 100 nM, currents at +100mV",1.5 min
same,Effect on Panx1-GFP currents evoked by depolarizing voltage ramps,[2]; [10],similarly reduced
same,Effect on Panx1-GFP currents evoked by depolarizing voltage ramps,[2]; [11],not affected
same,Effect on Panx1-GFP currents evoked by depolarizing voltage ramps,[2]; 1μM,not affected
same,Effect on Panx1-GFP currents evoked by depolarizing voltage ramps,[2]; 100μM,only minimally blocked
same,Time required for 50% blockade of Panx1 currents,[2]; applied at 100nM,0.5 min
same,Times less potent than erythro-mefloquine racemate from the two other sources,[2]; compared with Bioblocks and NCI-NIH racemate,"10,000 times"
same,Effect on open time of Panx1-GFP channel,[3]; 100nM perfused for 20 seconds,decreased
same,Effect on open time of Panx1-GFP channel,[3]; 1 μM,did not appreciably affect
same,Mean open time of Panx1 channel after washout,[3]; after washout of 100nM,restored
"OC(c1cc(C(F)(F)F)nc2c(C(F)(F)F)cccc12)C1CCCCN1 (single isomer, unassigned; (-)) [(−)-erythro- enantiomer, (−)-erythro-(11S/2′R)-MFQ]",Binding to adenosine receptors,[4],bind
O[C@H](c1cc(C(F)(F)F)nc2c(C(F)(F)F)cccc12)[C@H]1CCCCN1 [(−)-threo-(11R/2′R)-mefloquine],Effect on Panx1-GFP currents evoked by depolarizing voltage ramps,[2]; 1μM,prevented
same,Time required for 50% blockade of Panx1 currents,[2]; applied at 10μM,1.5 min
CC1(C)[C@@H](OC(=O)CCC(=O)O)CC[C@]2(C)[C@H]3C(=O)C=C4[C@@H]5C[C@@](C)(C(=O)O)CC[C@]5(C)CC[C@@]4(C)[C@]3(C)CC[C@@H]12 [carbenoxolone],Difference in potency for blockade between C×46 hemichannels and Panx1 channels,[5],5–10 fold
O=C(O)c1ccccc1Nc1cccc(C(F)(F)F)c1 [flufenamic acid],Difference in potency for blockade between C×46 hemichannels and Panx1 channels,[5],5–10 fold
OC(c1cc(C(F)(F)F)nc2c(C(F)(F)F)cccc12)C1CCCCN1 (centres unmarked) [mefloquine],Concentration required for prevention of HIyA-induced hemolysis,[6],above 10 μM
same,Concentration required for prevention of HIyA-induced hemolysis,[7],above 10 μM
same,Effect on dye uptake evoked by P2X7 receptor stimulation,[8],block
same,Effect on depolarization- and BzATP-evoked Panx1 currents,[9],inhibit
